According to paper PMC10055171 (bioRxiv, 2023):
Values joined by “and” are separate entries in the source; they are usually repeats but may differ in a detail not shown here. Identical values can stand only once. Where a SMILES comes first, the peptide text is derived from it. The star is where a group is joined. Cbz = O=C(OCc1ccccc1)*

Tests used:
[1] = test system: R155H/R155H mouse model of MSP; conditions: cited from earlier work
[2] = test system: WT HeLa cells expressing GFP-TDP-4FL; test: Flow cytometry of GFP-TDP-4FL clearance, wild-type HeLa; format: cell-based
[3] = test system: CRISPR-Cas9 knock-in HeLa cells harboring A232E VCP expressing GFP-TDP-4FL; test: Flow cytometry of GFP-TDP-4FL clearance, A232E knock-in HeLa; format: cell-based
[4] = test system: HeLa cells expressing TDP-4FL; test: Confocal immunofluorescence of intranuclear TDP-4FL inclusion morphology; format: cell-based
[5] = test system: drosophila model of MSP; conditions: cited from earlier work
[6] = test system: CRISPR-Cas9 knock-in HeLa cells harboring R155H VCP expressing GFP-TDP-4FL; test: Flow cytometry of GFP-TDP-4FL clearance, R155H knock-in HeLa; format: cell-based
[7] = test system: HeLa cells expressing myc-TDP-4FL; test: Sequential extraction and immunoblot of soluble and insoluble TDP-4FL; format: cell-based
[8] = test system: HeLa cells expressing myc-TDP-4FL; test: Anti-myc immunoprecipitation of insoluble TDP-4FL, ubiquitin immunoblot; format: cell-based; conditions: MG132 treatment, immunoprecipitation of insoluble fraction
Procedure, shortened: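 Sequential extraction: RIPA, then 100,000 x g for 30 min at 4°C, then urea/thiourea/CHAPS buffer. The urea-soluble fraction was diluted in TBST containing 100 mM NEM and 5 mM EDTA and incubated overnight at 4°C with anti-c-Myc magnetic beads. Elution was in Laemmli buffer with 0.5 mM DTT, 10 min at 99°C, followed by immunoblotting with IR-dye detection.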

[9] = test system: HeLa cells expressing myc-TDP-43; test: Immunofluorescence and immunoblot of myc-TDP-43 under proteasome inhibition; format: cell-based
Procedure, shortened: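 For imaging, cells were fixed in 4% paraformaldehyde, permeabilised with 0.1% Triton X-100, stained with anti-myc and DAPI, and imaged by confocal microscopy. For blots, RIPA-soluble and urea-soluble fractions were separated at 100,000 x g, and 25-40 µg protein was immunoblotted with GAPDH as loading control.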

[10] = biological target: ND1L (aa1–481) VCP (Homo sapiens, UniProt P55072); test: ATPase activity of truncated ND1L VCP; format: biochemical; conditions: 25 μM compound vs DMSO
[11] = biological target: WT VCP + Ufd1/Nploc4 (Mus musculus, UniProt Q01853); test: Kinase-Glo ATPase assay of recombinant VCP with UFD1/NPLOC4 cofactors; format: biochemical; conditions: for Maximum % Activity (95% CI) / EC50: WT VCP + Ufd1/Nploc4, 50 nM each, 62.5 μM ATP; for EC50: read-out: EC50 (μM) (95% CI)
Procedure, shortened: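 50 nM His-tagged recombinant VCP was mixed with 50 nM co-purified UFD1/NPLOC4 complex (1:1 molar) in 25 mM HEPES pH 7.5, 100 mM NaCl, 10 mM MgCl2, 2% DMSO. Added 62.5 µM ATP and a range of activator concentrations, then incubated 1 h at 25°C. ATP remaining was read by Kinase-Glo luminescence after 20 min at room temperature. 3-parameter dose-curve fit with profile-likelihood 95% CI; n=3, 3 technical replicates.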

[12] = biological target: LD2 (aa442–806) VCP (Homo sapiens, UniProt P55072); test: ATPase activity of truncated LD2 VCP; format: biochemical; conditions: 25 μM compound vs DMSO
[13] = test system: luciferase; test: Luciferase counter-screen: Kinase-Glo without recombinant VCP; format: biochemical; conditions: 62.5 μM ATP, increasing compound, no VCP
[14] = biological target: VCP (E578Q) (Mus musculus, UniProt Q01853, E578Q); test: ATPase activity of VCP with D2 Walker B mutation; format: biochemical; conditions: 25 μM activator vs DMSO
[15] = biological target: T1, recombinant WT VCP (Mus musculus, UniProt Q01853); format: biochemical; conditions: for maximal increase of VCP activity / Maximum % Activity (95% CI): WT VCP; for maximal increase of VCP activity: increase over baseline; for Maximum % Activity (95% CI): 50 nM VCP, 62.5 μM ATP, Kinase-Glo; for recombinant WT VCP ATPase activity (in words): luciferase-based Kinase-Glo assay
Procedure, shortened: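 Titration of activator concentrations against 50 nM His-tagged recombinant VCP, no cofactors, with 62.5 µM ATP. Buffer: 25 mM HEPES pH 7.5, 100 mM NaCl, 10 mM MgCl2, 2% DMSO. Incubated 1 h at 25°C, then 20 min with Kinase-Glo reagent at room temperature, read by luminescence. Fitted to a 3-parameter dose curve with profile-likelihood 95% CI; n=3 with 3 technical replicates.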

[16] = biological target: T1, recombinant WT VCP; test: MESG-PNP; format: biochemical; conditions: for increase in kcat: 25 μM activator compared with DMSO; for kcat (nmol Pi / nmol VCP / s) (95% CI): WT VCP with 25 μM compound
Procedure, shortened: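 EnzCheck (MESG-PNP) phosphate-release assay: 50 nM recombinant VCP in ATPase buffer with 2% DMSO, 25 µM compound or DMSO, and various ATP concentrations. Absorbance at 360 nm followed for >15 min at 25°C. Phosphate was quantified from an on-plate standard curve. Initial velocities came from linear fits and were fitted to Michaelis-Menten with asymmetric profile-likelihood 95% CI.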

[17] = biological target: N-ethylmaleimide-sensitive factor (NSF) (Homo sapiens, UniProt P46459); test: ATPase activity of recombinant NSF; format: biochemical; conditions: 25 μM activator, 50 nM NSF, 62.5 μM ATP
[18] = CB5083 + CHX 6 hours after 3 hours MG132
[19] = 5μM UP109 + CHX 4 hours after MG132, vs CHX only

ND1L (aa1–481) VCP, sequence (P55072 1-481): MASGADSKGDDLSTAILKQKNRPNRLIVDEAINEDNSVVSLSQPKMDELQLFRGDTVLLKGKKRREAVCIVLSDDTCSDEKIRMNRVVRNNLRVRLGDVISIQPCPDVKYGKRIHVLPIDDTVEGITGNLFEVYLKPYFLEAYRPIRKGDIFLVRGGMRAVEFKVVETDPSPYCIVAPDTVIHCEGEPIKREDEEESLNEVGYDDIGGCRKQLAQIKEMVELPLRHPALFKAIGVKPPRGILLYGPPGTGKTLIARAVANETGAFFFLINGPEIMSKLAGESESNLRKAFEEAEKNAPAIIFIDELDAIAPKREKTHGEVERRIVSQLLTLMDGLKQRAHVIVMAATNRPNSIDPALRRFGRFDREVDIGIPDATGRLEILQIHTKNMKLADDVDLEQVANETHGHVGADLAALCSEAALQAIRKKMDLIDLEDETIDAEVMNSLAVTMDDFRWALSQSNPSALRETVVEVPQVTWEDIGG
VCP (E578Q), sequence (Q01853 whole entry E578Q): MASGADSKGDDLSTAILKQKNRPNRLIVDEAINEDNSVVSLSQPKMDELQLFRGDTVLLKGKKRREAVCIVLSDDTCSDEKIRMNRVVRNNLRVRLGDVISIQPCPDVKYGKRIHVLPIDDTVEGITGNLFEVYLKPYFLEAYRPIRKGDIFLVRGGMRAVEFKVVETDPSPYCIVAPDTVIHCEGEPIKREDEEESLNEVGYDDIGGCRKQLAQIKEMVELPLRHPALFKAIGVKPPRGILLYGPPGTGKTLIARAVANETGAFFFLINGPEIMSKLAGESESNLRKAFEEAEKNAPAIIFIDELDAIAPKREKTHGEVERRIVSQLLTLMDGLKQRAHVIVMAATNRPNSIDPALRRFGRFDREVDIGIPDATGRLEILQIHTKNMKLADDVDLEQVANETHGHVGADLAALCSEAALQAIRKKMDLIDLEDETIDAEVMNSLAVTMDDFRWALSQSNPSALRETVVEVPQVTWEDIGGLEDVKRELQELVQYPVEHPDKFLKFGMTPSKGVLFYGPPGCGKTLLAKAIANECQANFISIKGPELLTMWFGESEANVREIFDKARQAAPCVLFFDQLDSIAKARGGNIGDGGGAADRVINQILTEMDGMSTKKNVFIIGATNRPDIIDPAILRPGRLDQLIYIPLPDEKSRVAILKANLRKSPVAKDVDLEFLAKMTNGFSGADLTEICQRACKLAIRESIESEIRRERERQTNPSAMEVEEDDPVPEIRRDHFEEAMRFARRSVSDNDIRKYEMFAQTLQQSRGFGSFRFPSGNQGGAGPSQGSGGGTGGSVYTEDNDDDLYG
N-ethylmaleimide-sensitive factor (NSF), sequence (P46459 whole entry): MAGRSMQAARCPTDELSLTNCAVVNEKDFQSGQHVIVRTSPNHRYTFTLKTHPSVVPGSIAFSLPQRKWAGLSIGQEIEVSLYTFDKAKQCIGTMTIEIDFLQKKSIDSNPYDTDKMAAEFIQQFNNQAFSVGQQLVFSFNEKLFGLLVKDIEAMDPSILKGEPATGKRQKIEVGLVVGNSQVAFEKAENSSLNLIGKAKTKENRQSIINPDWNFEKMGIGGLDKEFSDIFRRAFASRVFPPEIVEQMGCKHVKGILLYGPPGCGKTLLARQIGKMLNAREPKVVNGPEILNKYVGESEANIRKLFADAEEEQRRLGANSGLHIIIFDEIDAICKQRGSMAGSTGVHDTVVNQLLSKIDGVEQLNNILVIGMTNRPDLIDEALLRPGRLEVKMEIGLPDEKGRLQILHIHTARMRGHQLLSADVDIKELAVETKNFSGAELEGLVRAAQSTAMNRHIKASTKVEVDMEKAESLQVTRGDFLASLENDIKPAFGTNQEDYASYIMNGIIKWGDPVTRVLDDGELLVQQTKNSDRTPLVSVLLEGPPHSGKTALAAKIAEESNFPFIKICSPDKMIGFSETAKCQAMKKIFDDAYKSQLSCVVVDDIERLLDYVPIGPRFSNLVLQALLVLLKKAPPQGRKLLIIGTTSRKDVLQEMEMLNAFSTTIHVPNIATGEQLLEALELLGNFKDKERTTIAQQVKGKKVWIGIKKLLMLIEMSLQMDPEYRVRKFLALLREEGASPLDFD
T1 sequence (Q01853 whole entry): as the sequence (Q01853 whole entry E578Q) above, with Q578E counted along it
WT VCP + Ufd1/Nploc4, sequence (Q01853 whole entry): as the sequence (Q01853 whole entry E578Q) above, with Q578E counted along it
WT VCP + Ufd1/Nploc4, sequence (Q92890 whole entry partner): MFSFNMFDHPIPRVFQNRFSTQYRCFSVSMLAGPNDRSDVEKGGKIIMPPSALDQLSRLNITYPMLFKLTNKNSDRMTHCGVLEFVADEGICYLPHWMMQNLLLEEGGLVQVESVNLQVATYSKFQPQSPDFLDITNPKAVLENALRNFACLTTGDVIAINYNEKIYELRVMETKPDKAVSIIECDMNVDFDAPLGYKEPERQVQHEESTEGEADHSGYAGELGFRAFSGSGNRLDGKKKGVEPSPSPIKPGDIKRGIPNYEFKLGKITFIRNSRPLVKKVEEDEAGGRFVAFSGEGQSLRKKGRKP
WT VCP + Ufd1/Nploc4, sequence (Q8TAT6 whole entry partner): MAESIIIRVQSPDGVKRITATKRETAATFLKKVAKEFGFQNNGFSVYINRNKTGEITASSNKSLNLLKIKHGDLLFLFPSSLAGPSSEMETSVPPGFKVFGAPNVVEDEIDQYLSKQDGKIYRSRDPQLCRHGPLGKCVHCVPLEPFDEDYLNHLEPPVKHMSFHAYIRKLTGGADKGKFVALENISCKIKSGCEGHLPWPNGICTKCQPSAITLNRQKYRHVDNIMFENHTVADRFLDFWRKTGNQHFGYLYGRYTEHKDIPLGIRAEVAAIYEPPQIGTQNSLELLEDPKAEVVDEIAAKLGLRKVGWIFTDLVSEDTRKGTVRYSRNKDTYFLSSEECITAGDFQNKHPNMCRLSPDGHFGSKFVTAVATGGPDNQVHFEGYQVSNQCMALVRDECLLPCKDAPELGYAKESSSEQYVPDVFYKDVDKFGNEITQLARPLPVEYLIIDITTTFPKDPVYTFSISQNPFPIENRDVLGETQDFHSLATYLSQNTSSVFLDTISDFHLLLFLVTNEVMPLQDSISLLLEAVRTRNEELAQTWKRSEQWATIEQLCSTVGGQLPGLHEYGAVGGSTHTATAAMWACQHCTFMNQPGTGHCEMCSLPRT
LD2 (aa442–806) VCP, sequence (P55072 442-806): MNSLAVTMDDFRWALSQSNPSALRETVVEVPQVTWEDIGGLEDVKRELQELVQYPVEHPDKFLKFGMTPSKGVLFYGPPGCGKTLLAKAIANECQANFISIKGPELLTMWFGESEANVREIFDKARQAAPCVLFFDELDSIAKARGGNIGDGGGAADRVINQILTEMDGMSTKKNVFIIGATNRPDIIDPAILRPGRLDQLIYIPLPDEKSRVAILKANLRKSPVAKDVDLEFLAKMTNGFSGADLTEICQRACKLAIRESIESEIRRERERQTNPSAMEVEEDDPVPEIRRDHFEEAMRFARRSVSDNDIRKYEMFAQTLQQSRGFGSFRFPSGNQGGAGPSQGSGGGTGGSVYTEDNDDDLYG

Structure (SMILES)	ATPase activity of ND1L construct [10]	Maximum % Activity (95% CI) [11]	EC50 [11] [µM]	ATPase activity of LD2 construct [12]	luciferase activity inhibition [13]	ATPase activity of VCP E578Q (inactive D2, active D1) [14]	maximal increase of VCP activity [15] [%]	Maximum % Activity (95% CI) [15]	recombinant WT VCP ATPase activity (in words) [15]	increase in kcat [16]	kcat (nmol Pi / nmol VCP / s) (95% CI) [16]	NSF ATPase activity compared to DMSO [17]	also measured
Cc1cc2c(C(N)=O)cccc2n1-c1nc2c(c(NCc3ccccc3)n1)COCC2 [CB5083]	–	–	–	–	–	–	–	–	–	–	–	–	markers of muscle pathology [1]: improved markers of muscle pathology; integrated fluorescence intensity (GFP-TDP-4FL) ([2]; WT cells, CB5083 + CHX 6 hours after 3 hours MG132): significantly higher than CHX only treatment; integrated fluorescence intensity (GFP-TDP-4FL) [3, 18]: greater integrated fluorescence intensity compared to CHX only treatment; TDP-4FL aggregate morphology [4, 18]: residual irregularly shaped intranuclear TDP-4FL aggregates; altered mitochondrial morphology caused by VCP variants [5]: reversed; integrated fluorescence intensity (GFP-TDP-4FL) [6, 18]: greater integrated fluorescence intensity compared to CHX only treatment; insoluble TDP-4FL protein [7, 18]: residual amounts of insoluble TDP-4FL protein; soluble TDP-4FL protein [7, 18]: significant decrease in soluble TDP-4FL protein
CC(C)C[C@@H](C=O)NC(=O)[C@H](CC(C)C)NC(=O)[C@H](CC(C)C)NC(=O)OCc1ccccc1 [MG132] (Cbz-Leu-Leu-Leu-aldehyde)	–	–	–	–	–	–	–	–	–	–	–	–	ubiquitination of insoluble myc-TDP-4FL [8]: ubiquitination of TDP-4FL protein; TDP-43 nuclear morphology ([9]; 4μM MG132): formation of coarse nuclear punctae; insoluble TDP-43 protein ([9]; 4μM MG132 for 0, 3, or 6 hours): increase in insoluble TDP-43 protein; soluble TDP-43 protein ([9]; 4μM MG132 for 0, 3, or 6 hours): reduction in soluble TDP-43 protein; TDP-4FL inclusion morphology ([4]; 4μM MG132, 3 or 6 hours): coalesced into larger, irregularly shaped aggregates; insoluble TDP-4FL ([7]; 4μM MG132 for 0, 3, or 6 hours): increase in insoluble TDP-4FL; soluble TDP-4FL ([7]; 4μM MG132 for 0, 3, or 6 hours): decrease in soluble TDP-4FL
O=C(CSc1nc2ccccc2c(=O)n1NC(=O)c1ccccc1)c1ccc(Cl)cc1 [UP12]	only compound to increase ATPase activity	124.6 (119.8, 130.2) %	0.648	significantly increased ATPase activity	did not inhibit luciferase activity	seemed to increase ATPase activity, though not significantly	39	139.0 (131.9, 149.0) %	significantly increased recombinant WT VCP ATPase activity	about 25%	0.309 nmol Pi / nmol VCP / s and 0.309 (0.269, 0.356) nmol Pi / nmol VCP / s	No compound significantly increased ATPase activity	–
COCCNC(=O)NC(=O)COC(=O)c1cc([N+](=O)[O-])ccc1Sc1nc(C)cs1 [UP109]	did not inhibit the ATPase activity	175.3 (164.6, 188.0) %	13.4	significantly increased ATPase activity	did not inhibit luciferase activity	decreased ATPase activity, though less than UP158 and UP163 and not significantly	97	197.4 (189.8, 206.1) %	significantly increased recombinant WT VCP ATPase activity	100%	0.489 nmol Pi / nmol VCP / s and 0.489 (0.459, 0.520) nmol Pi / nmol VCP / s	No compound significantly increased ATPase activity	integrated fluorescence intensity (GFP-TDP-4FL) ([2]; 5μM UP109 + CHX 4 hours after 17 hours MG132, vs CHX only): significantly decreased; integrated fluorescence intensity (GFP-TDP-4FL) ([2]; 20μM UP109 + CHX 4 hours after 17 hours MG132): further reduced; integrated fluorescence intensity (GFP-TDP-4FL) ([3]; 5μM UP109 + CHX vs CHX only): significantly decreased integrated fluorescence intensity; TDP-4FL aggregate morphology ([4]; 5μM UP109 + CHX 4 hours after MG132): appeared to be smaller and in some cases revert to small anisosomes; integrated fluorescence intensity (GFP-TDP-4FL) ([6]; 5μM UP109 + CHX vs CHX only): significantly decreased integrated fluorescence intensity; insoluble TDP-4FL levels [7, 19]: significant decrease in insoluble TDP-4FL levels; soluble TDP-4FL levels [7, 19]: increase in soluble TDP-4FL levels
Clc1ccc2[nH]c3c(N4CCC5(CC4)OCCO5)ncnc3c2c1 [UP158]	did not inhibit the ATPase activity	152.1 (143.2, 164.4) %	14.3	significantly increased ATPase activity	did not inhibit luciferase activity	significantly decreased ATPase activity	50	150.3 (146.6, 154.3) %	significantly increased recombinant WT VCP ATPase activity	more than 50%	0.356 nmol Pi / nmol VCP / s and 0.356 (0.320, 0.396) nmol Pi / nmol VCP / s	No compound significantly increased ATPase activity	–
O=C(OCCN(C1=NS(=O)(=O)c2ccccc21)c1ccc(Cl)cc1)c1ccco1 [UP163]	did not inhibit the ATPase activity	151.8 (144.7, 160.7) %	8.9	significantly increased ATPase activity	did not inhibit luciferase activity	significantly decreased ATPase activity	104	204.0 (189.2, 223.3) %	significantly increased recombinant WT VCP ATPase activity	more than 50%	0.366 nmol Pi / nmol VCP / s and 0.366 (0.335, 0.401) nmol Pi / nmol VCP / s	No compound significantly increased ATPase activity	change in EC50 with UN compared to without UN ([11]; recombinant UN 1:1 molar ratio with VCP): no change in EC50
